Assay results as given in article PMC6634314 (Cell chemical biology, 2019).

Experiments:
GAK [1] = target: T1, GAK (Homo sapiens, UniProt O14976); assay: MIB washout assay; format: binding; details: H23 cells, 1 μM 4h, MIB pulldown ratio SM1-71/SM1-71-R
T1 sequence (O14976 1-1311): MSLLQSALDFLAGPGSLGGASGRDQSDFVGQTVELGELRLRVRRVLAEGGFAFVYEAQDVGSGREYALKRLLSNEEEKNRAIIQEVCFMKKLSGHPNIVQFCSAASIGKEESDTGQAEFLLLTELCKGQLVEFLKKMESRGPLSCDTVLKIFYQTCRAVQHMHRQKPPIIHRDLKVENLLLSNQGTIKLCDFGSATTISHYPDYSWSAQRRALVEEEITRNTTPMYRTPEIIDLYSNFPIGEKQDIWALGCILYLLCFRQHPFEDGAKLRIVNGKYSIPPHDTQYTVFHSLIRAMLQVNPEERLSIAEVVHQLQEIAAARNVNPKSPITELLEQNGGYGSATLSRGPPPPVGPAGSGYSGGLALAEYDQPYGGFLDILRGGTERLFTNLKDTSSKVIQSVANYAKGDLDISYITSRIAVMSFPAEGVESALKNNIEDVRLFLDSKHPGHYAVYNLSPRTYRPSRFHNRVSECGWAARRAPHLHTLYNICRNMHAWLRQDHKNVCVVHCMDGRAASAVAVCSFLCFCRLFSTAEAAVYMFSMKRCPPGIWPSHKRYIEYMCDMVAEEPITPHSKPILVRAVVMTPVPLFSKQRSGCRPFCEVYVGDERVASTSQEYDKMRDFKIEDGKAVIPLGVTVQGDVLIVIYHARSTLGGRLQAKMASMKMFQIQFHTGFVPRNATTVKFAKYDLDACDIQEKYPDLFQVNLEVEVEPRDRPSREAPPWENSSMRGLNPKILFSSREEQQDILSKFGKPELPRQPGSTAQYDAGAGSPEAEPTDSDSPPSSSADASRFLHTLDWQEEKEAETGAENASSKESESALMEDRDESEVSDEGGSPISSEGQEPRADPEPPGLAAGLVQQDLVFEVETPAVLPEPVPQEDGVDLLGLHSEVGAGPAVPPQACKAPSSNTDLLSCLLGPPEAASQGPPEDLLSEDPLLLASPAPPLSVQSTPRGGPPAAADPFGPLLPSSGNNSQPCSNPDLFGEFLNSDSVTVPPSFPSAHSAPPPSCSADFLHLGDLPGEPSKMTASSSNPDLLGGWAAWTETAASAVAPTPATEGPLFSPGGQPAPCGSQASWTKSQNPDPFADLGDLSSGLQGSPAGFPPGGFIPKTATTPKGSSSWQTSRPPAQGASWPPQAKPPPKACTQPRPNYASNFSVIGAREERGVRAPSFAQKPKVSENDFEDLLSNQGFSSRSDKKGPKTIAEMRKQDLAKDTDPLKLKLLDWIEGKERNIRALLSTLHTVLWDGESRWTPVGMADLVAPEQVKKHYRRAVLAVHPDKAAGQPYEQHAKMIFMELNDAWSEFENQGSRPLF

AAK1 [2] = target: T2, AAK1 (Homo sapiens, UniProt Q2M2I8); assay: MIB washout assay; format: binding; details: H23 cells, 1 μM 4h, MIB pulldown ratio SM1-71/SM1-71-R
T2 sequence (Q2M2I8 whole entry): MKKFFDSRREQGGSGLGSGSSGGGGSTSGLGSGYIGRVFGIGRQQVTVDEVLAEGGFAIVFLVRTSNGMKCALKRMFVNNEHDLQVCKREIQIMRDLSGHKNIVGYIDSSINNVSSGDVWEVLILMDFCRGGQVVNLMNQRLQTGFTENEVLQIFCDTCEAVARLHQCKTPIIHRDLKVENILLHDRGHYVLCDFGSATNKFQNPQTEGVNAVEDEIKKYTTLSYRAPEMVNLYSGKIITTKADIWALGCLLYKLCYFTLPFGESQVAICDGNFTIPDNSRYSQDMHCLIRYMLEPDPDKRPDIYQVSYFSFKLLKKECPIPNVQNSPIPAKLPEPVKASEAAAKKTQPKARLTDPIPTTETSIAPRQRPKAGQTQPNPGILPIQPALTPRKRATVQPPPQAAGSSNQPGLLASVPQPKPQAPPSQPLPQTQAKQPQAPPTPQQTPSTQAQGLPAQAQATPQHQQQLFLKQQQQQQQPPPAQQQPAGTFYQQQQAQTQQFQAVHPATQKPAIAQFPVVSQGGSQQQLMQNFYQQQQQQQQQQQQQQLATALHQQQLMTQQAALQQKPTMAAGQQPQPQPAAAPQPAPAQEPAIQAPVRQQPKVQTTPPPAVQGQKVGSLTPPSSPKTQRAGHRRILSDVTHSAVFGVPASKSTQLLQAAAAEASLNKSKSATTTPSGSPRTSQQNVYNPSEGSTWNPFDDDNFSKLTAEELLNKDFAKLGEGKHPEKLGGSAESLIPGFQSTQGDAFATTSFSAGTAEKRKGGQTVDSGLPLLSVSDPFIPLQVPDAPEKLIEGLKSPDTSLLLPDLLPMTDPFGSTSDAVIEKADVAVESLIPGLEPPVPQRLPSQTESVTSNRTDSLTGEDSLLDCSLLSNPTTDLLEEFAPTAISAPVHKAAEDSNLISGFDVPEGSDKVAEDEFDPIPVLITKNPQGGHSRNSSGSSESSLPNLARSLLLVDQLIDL

EPHA10 = assay: MIB washout assay; format: binding, Human; details: H23 cells, 1 μM 4h, MIB pulldown ratio SM1-71/SM1-71-R
EPHA2 = assay: MIB washout assay; format: binding, Human; details: H23 cells, 1 μM 4h, MIB pulldown ratio SM1-71/SM1-71-R
AGK = assay: MIB washout assay; format: binding, Human; details: H23 cells, 1 μM 4h, MIB pulldown ratio SM1-71/SM1-71-R
STK16 = assay: MIB washout assay; format: binding, Human; details: H23 cells, 1 μM 4h, MIB pulldown ratio SM1-71/SM1-71-R
CDK17 = assay: MIB washout assay; format: binding, Human; details: H23 cells, 1 μM 4h, MIB pulldown ratio SM1-71/SM1-71-R
PRKD3 = assay: MIB washout assay; format: binding, Human; details: H23 cells, 1 μM 4h, MIB pulldown ratio SM1-71/SM1-71-R
MAPK3 = assay: MIB washout assay; format: binding, Human; details: H23 cells, 1 μM 4h, MIB pulldown ratio SM1-71/SM1-71-R
PRKDC = assay: MIB washout assay; format: binding, Human; details: H23 cells, 1 μM 4h, MIB pulldown ratio SM1-71/SM1-71-R
CSNK1A1 = assay: MIB washout assay; format: binding, Human; details: H23 cells, 1 μM 4h, MIB pulldown ratio SM1-71/SM1-71-R
CSNK1G3 = assay: MIB washout assay; format: binding, Human; details: H23 cells, 1 μM 4h, MIB pulldown ratio SM1-71/SM1-71-R
PAK4 = assay: MIB washout assay; format: binding, Human; details: H23 cells, 1 μM 4h, MIB pulldown ratio SM1-71/SM1-71-R
[3] = tested on: H23-KRAS^G12C non-small cell lung cancer (NSCLC) cell line; assay: proliferation assay; format: cell-based, Human
In short: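 NSCLC lines were mycoplasma-tested and treated with various concentrations of test compound for 72 h. Cell viability was then measured by CellTiter-Glo luminescence.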

GAK [4] = target: T1, GAK; assay: mass shift assay; format: binding; details: incubated 4 and 24h
In short: (§1)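 Kinase protein at 0.12 mM in 10 mM HEPES pH 7.5, 500 mM NaCl, incubated with 0.2 mM test compound at 4°C for 4 h and 24 h. Samples were diluted in 0.1% formic acid and desalted on a C3 pre-column. ESI-TOF was run in positive mode at 120 V, and intact mass was obtained by deconvolution to detect the adduct.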

MAP2K7 = MAP2K7 (Homo sapiens, UniProt O14733); assay: mass shift assay; format: binding; details: incubated 4 and 24h
Sequence of MAP2K7 (O14733 whole entry, species assumed): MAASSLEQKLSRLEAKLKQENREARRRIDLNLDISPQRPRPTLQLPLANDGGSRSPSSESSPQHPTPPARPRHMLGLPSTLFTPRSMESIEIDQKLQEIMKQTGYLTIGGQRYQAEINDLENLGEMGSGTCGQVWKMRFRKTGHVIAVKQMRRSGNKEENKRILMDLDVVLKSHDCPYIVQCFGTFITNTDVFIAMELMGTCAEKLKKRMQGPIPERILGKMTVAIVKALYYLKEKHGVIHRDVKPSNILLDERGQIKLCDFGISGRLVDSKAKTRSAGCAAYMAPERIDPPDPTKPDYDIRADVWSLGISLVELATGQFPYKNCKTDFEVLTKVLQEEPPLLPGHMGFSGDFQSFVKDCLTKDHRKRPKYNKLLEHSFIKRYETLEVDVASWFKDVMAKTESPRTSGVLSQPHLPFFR
In short: as §1

MAP2K6 = MAP2K6 (Homo sapiens, UniProt P52564); assay: mass shift assay; format: binding; details: incubated 4 and 24h
Sequence of MAP2K6 (P52564 whole entry, species assumed): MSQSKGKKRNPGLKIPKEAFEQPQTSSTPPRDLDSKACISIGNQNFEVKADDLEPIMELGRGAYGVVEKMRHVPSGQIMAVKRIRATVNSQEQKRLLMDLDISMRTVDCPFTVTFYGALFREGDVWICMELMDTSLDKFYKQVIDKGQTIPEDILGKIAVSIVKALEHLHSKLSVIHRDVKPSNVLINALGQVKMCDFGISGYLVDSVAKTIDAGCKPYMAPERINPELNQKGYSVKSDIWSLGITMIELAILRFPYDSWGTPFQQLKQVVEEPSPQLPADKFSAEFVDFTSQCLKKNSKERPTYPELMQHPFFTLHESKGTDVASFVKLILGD
In short: as §1

GAK [5] = target: T1, GAK; assay: MIB dose-dependent kinase inhibition assay; format: binding; details: read-out: IC50 in the MIB assay, H23 cell lysate, overnight 4°C
SRC = SRC (Homo sapiens, UniProt P12931); assay: MIB dose-dependent kinase inhibition assay; format: binding; details: read-out: IC50 in the MIB assay, H23 cell lysate, overnight 4°C
Sequence of SRC (P12931 whole entry): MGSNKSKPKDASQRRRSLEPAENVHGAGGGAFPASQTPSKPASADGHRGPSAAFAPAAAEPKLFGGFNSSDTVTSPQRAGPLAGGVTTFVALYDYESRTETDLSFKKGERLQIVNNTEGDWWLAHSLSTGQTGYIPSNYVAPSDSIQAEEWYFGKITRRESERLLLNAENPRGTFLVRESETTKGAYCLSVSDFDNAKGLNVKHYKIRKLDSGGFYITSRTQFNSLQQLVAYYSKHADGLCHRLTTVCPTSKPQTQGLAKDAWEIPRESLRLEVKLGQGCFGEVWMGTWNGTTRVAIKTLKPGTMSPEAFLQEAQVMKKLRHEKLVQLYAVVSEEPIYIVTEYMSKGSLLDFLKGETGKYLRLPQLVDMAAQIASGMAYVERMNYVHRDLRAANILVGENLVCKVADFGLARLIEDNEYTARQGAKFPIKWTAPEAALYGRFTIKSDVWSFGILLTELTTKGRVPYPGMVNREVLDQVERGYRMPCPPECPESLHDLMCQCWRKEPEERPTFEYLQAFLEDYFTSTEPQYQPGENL

AAK1 [6] = target: T2, AAK1; assay: MIB dose-dependent kinase inhibition assay; format: binding; details: read-out: IC50 in the MIB assay, H23 cell lysate, overnight 4°C
BMP2K = BMP2K (Homo sapiens, UniProt Q9NSY1); assay: MIB dose-dependent kinase inhibition assay; format: binding; details: read-out: IC50 in the MIB assay, H23 cell lysate, overnight 4°C
Sequence of BMP2K (Q9NSY1 whole entry): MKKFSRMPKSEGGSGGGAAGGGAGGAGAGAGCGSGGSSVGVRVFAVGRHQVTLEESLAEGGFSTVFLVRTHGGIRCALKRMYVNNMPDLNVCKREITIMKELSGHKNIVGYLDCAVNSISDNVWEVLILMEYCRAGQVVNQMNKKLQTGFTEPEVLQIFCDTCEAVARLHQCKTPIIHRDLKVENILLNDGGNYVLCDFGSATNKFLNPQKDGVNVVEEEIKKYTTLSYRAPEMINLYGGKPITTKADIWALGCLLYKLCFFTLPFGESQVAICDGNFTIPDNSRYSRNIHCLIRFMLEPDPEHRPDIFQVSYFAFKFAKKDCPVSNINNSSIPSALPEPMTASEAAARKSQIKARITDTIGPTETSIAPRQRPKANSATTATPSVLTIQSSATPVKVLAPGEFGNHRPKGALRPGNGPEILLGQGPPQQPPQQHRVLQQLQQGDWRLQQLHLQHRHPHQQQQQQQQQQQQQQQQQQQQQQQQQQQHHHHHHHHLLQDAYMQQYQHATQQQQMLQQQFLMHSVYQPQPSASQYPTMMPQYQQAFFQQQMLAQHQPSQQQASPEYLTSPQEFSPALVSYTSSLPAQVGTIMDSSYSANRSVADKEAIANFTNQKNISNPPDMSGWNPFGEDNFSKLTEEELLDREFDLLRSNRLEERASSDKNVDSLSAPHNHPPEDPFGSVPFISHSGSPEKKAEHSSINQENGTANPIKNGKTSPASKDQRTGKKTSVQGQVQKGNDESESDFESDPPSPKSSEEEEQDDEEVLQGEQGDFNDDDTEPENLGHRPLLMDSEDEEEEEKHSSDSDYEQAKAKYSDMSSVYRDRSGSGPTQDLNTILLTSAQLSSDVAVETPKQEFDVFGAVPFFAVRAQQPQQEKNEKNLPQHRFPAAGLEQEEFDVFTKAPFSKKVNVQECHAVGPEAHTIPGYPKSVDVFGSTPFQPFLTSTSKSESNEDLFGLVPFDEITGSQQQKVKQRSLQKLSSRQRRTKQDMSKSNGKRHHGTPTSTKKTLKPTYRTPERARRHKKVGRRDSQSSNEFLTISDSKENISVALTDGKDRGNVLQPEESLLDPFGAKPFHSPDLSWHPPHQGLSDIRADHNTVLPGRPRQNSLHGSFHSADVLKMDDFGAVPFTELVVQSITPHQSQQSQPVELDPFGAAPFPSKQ

CDK13 = details: H23 cells, 1 μM 4h, MIB pulldown ratio SM1-71/SM1-71-R

`C=CC(=O)Nc1ccccc1Nc1nc(Nc2ccc(N3CCN(C)CC3)cc2)ncc1Cl` [SM1-71] was tested, and the BI-0h (GAK [1]; 0h post-washout) was 0.07, the BI-6h (GAK [1]; 6h post-washout) was 0.04 and the BI-0h (AAK1 [2]; 0h post-washout) was 0.27. The BI-6h (AAK1 [2]; 6h post-washout) was 0.32, the BI-0h (EPHA10; 0h post-washout) was 0.72 and the BI-6h (EPHA10; 6h post-washout) was 0.63. For the same compound, the BI-0h (EPHA2; 0h post-washout) was 0.71, the BI-6h (EPHA2; 6h post-washout) was 0.49 and the BI-0h (AGK; 0h post-washout) was 0.66. The BI-6h (AGK; 6h post-washout) was 0.5, the BI-0h (STK16; 0h post-washout) was 0.51 and the BI-6h (STK16; 6h post-washout) was 0.76. For the same compound, the BI-0h (CDK17; 0h post-washout) was 0.46, the BI-6h (CDK17; 6h post-washout) was 0.76 and the BI-0h (PRKD3; 0h post-washout) was 0.59. The BI-6h (PRKD3; 6h post-washout) was 0.72, the BI-0h (MAPK3; 0h post-washout) was 0.62 and the BI-6h (MAPK3; 6h post-washout) was 0.54. For the same compound, the BI-0h (PRKDC; 0h post-washout) was 0.76, the BI-6h (PRKDC; 6h post-washout) was 0.77 and the BI-0h (CSNK1A1; 0h post-washout) was 0.91. For the same compound, the BI-6h (CSNK1A1; 6h post-washout) was 0.74, the BI-0h (CSNK1G3; 0h post-washout) was 0.77 and the BI-6h (CSNK1G3; 6h post-washout) was 0.75. For the same compound, the BI-0h (PAK4; 0h post-washout) was 0.93, the BI-6h (PAK4; 6h post-washout) was 0.9 and the growth inhibitory effects ([3]; H23-KRAS^G12C cells (Fig. S2)) was “strong growth inhibitory effects”. For the same compound, the IC50 ([3]; proliferation assays, H23-KRAS^G12C cells (Fig. S2A)) was 400 nM, the “covalent adduct formation (mass shift)” value (GAK [4]) was “formed covalent adducts” and the “covalent adduct formation (mass shift)” value (MAP2K7) was “formed covalent adducts”. For the same compound, the “covalent adduct formation (mass shift)” value (MAP2K6) was “formed covalent adducts”, the IC50 (GAK [5]) was less than 10 nM and the IC50 (SRC) was less than 10 nM. The IC50 (AAK1 [6]) was less than 10 nM, the IC50 (BMP2K) was less than 10 nM and the BI-0h (CDK13; 0h post-washout) was 0.57. The BI-6h (CDK13; 6h post-washout) was 0.57.
